Measured values collected from several papers.
Protocols differ between the studies behind these lines.
Cell line: HepG2
Effect on: cell growth or viability

| SMILES | method | time | IC50 |
| --- | --- | --- | --- |
| CCN(CC)CCn1cccc1/C=N/NC(=O)Nc1cc2c(Nc3ccc(F)c(Cl)c3)ncnc2cc1O[C@H]1CCOC1 | MTT | 72 h | 0.54 µM |
| COc1cc(/C=C/C(=O)c2ccc(NC(=O)c3ccccc3CN3C(=O)c4ccccc4C3=O)cc2)cc(OC)c1OC | MTT | 72 h | 1.62 µM |
| C=CCn1c(-c2ccc(Cl)cc2)nc2ccccc21 | MTT | – | 58.9 µM |
| CC1(C)CC[C@]2(C(=O)O)CC[C@]3(C)C(=CC[C@@H]4[C@@]5(C)CC[C@H](O)C(C)(C)[C@@H]5CC[C@]43C)[C@@H]2C1 | MTT | 48 h | > 100 µM |
| COc1ccc(-c2nc3ccc(C)cc3[nH]2)cc1O | MTT | 48 h | 59.8 µM |
| CN1CCN(CCn2cccc2/C=N/NC(=O)Nc2cc3c(Nc4ccc(F)c(Cl)c4)ncnc3cc2O[C@H]2CCOC2)CC1 | MTT | 72 h | 0.15 µM |
| COC(=O)CN=c1scc(-c2ccccc2)n1-c1ccccc1OC | MTT | 72 h | 22.7 µM |
| Oc1ncnc2cc(Nc3nc(-c4ccc(F)cc4)cs3)ccc12 | MTT | – | 7.92 µM |
| COc1cc2c(Nc3ccc(NC(=O)c4ccccc4)cc3)ncnc2cc1OCCCN1CCOCC1 | MTS | 72 h | 0.6 µM |
| c1ccc2[nH]c(-c3ccc4c(c3)OCO4)nc2c1 | MTT | 48 h | > 100 µM |
| COc1ccc(-c2cc(-c3ccc4oc(=O)cc(C)c4c3O)nc(N)n2)cc1 | MTT | 72 h | > 128 µg/mL |
| Clc1ccnc2c1ccc1c(Cl)ccnc12 | MTT | 48 h | > 50 µM |
| C#Cc1cccc(Nc2ncnc3cc(OCCOC)c(OCCOC)cc23)c1 | MTT | – | 6.83 µM |
| CC(=O)Oc1ccc2c(c1)C(C)=CC(C)(C)N2Cc1ccccc1 | MTT | 72 h | 36 µM |
| O=c1c(O)c(-c2ccc(O)cc2)oc2cc(O)cc(O)c12 | WST-1 | 48 h | 34.4 µM |
| CC(C)(C)NC(=O)NNC(=O)c1ccc(Nc2nccc(-c3ccccn3)n2)cc1 | MTT | – | > 40 µM |
| COc1c(-c2coc3cc4c(cc3c2=O)CC(OC(C)=O)C(C)(C)O4)ccc2c1C=CC(C)(C)O2 (centres unmarked) | WST-1 | 72 h | 124 µM |
| Oc1ccc(Br)cc1-c1nc2ccccc2[nH]1 | MTT | 48 h | 8.94 µM |
| CCNC(=O)NNC(=O)c1ccc(Nc2nccc(-c3ccc(Cl)cc3)n2)cc1 | MTT | 24 h | 20.3 µM |
| C=CCn1c(-c2ccc([N+](=O)[O-])cc2)nc2ccc(C)cc21 | MTT | – | 63.5 µM |
| Cc1cccc(NC(=O)NNC(=O)c2ccc(Nc3nccc(-c4ccccn4)n3)cc2)c1 | MTT | – | 23.3 µM |

| SMILES | method | time | IC50 |
| --- | --- | --- | --- |
| C=CCn1c(-c2ccc(Cl)c(Cl)c2)nc2ccccc21 | MTT | – | 66.1 µM |
| Oc1c(Br)cc(Br)c2cccnc12 | MTT | 48 h | > 100 µM |
| O=C(N/N=C/CN1CCOCC1)Nc1cc2c(Nc3ccc(F)c(Cl)c3)ncnc2cc1O[C@H]1CCOC1 | MTT | 72 h | 3.26 µM |
| CC1=C(O)C(=O)C=C2C1=CC=C1[C@@]2(C)CC[C@@]2(C)[C@@H]3C[C@](C)(C(=O)OCCO)CC[C@]3(C)CC[C@]12C | MTT | 48 h | 0.62 µM |
| COc1cc2ncnc(Nc3ccc(F)c(Cl)c3)c2cc1NC(=O)N/N=C/CN(C)C | MTT | 72 h | 2.08 µM |
| O=[N+]([O-])c1ccc(-c2csc(Nc3ccc4c(O)ncnc4c3)n2)cc1 | MTT | – | 6.87 µM |
| COc1cc2ncnc(Nc3ccc(F)c(Cl)c3)c2cc1NC(=O)N/N=C/c1cccn1CCN1CCCC1 | MTT | 72 h | 0.16 µM |
| Cc1ccc2nc(-c3ccc(N(C)C)cc3)[nH]c2c1 | MTT | 48 h | 35.1 µM |
| O=C(N/N=C/c1cccn1CCCN1CCCC1)Nc1cc2c(Nc3ccc(F)c(Cl)c3)ncnc2cc1O[C@H]1CCOC1 | MTT | 72 h | 0.67 µM |
| Cc1cc(=O)oc2ccc(-c3cc(-c4cccs4)nc(N)n3)c(O)c12 | MTT | 72 h | > 128 µg/mL |
| Cc1cc(C)n(-c2nc(Nc3ccc(Br)cc3)nc(N3CCOCC3)n2)n1 | MTT | 72 h | 3.01 µM |
| CCOc1ccc(-c2nc3ccccc3[nH]2)cc1 | MTT | 48 h | 43.1 µM |
| CC1=C(O)C(=O)C=C2C1=CC=C1[C@@]2(C)CC[C@@]2(C)[C@@H]3C[C@](C)(C(=O)OCCCCCCO)CC[C@]3(C)CC[C@]12C | MTT | 48 h | 10.7 µM |
| Cc1ccc(-c2ccc(O)cc2)c(C(=C2C=CC(=O)C=C2)c2ccc(O)cc2)c1C#Cc1ccc(O)cc1 | MTT | 48 h | 16.4 µM |
| COc1cc2ncnc(Nc3ccc(F)c(Cl)c3)c2cc1NC(=O)N/N=C/c1cccn1CCCN(C)C | MTT | 72 h | 0.05 µM |
| Cc1cc(C)cc(NC(=O)NNC(=O)c2ccc(Nc3nccc(-c4ccccn4)n3)cc2)c1 | MTT | 24 h | 20.3 µM |
| CC1=C(O)C(=O)C=C2C1=CC=C1[C@@]2(C)CC[C@@]2(C)[C@@H]3C[C@](C)(C(=O)OCCCCO)CC[C@]3(C)CC[C@]12C | MTT | 48 h | 0.63 µM |
| C[C@H]1O[C@@H](n2cc(F)c(=O)[nH]c2=O)[C@H](O)[C@@H]1O | CCK-8 | 48 h | > 50 µM |
| O=c1cc(-c2ccc(O)c(O)c2)oc2cc(O)cc(O)c12 | WST-1 | 48 h | 15.2 µM |
| CN1CCN(C/C=N/NC(=O)Nc2cc3c(Nc4ccc(F)c(Cl)c4)ncnc3cc2O[C@H]2CCOC2)CC1 | MTT | 72 h | 3.28 µM |
